Experimental data from ChEMBL document CHEMBL3112482, “Nonclassical antifolates, part 5. Benzodiazepine analogs as a new class of DHFR inhibitors: synthesis, antitumor testing and molecular modeling study” (Eur J Med Chem, 2014).
pIC50: −log10 of the molar value. Blank lines part the entries; values can stand above or below the compound they belong to.

Legend:
Dihydrofolate reductase = target: T1, Dihydrofolate reductase (Bos taurus, UniProt P00376); assay: Inhibition of bovine liver DHFR measured for every 1 min of 10 mins
T1 sequence (P00376 whole entry): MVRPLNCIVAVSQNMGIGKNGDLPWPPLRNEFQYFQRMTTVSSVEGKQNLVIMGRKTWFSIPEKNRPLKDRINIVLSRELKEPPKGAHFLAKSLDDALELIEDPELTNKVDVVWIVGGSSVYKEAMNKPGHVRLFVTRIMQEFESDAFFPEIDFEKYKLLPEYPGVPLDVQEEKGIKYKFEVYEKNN

SF-268 = assay: Growth inhibition of human SF268 cells at 10 uM after 48 hrs; assay type: functional; details: SF-268, 48 h, read-out: GI
Outline: (§1)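 NCI 60-cell-line disease-oriented human tumor panel, single-dose primary screen at 10 µM. Data given as mean-graph percent growth of treated cells, reported as percent growth inhibition (GI %).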

U-251 = assay: Growth inhibition of human U251 cells at 10 uM after 48 hrs; assay type: functional; details: U-251, 48 h, read-out: GI; outline: as §1
SNB-19 = assay: Growth inhibition of human SNB19 cells at 10 uM after 48 hrs; assay type: functional; details: SNB-19, 48 h, read-out: GI; outline: as §1
IGROV-1 = assay: Growth inhibition of human IGROV1 cells at 10 uM after 48 hrs; assay type: functional; details: IGROV-1, 48 h, read-out: GI
Outline: (§2)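 Single-dose primary screen in the NCI 60 human tumour cell line panel, run at the NCI facility. The panel covers nine subpanels: leukaemia, non-small cell lung, colon, CNS, melanoma, ovarian, renal, prostate and breast. Read-out was percent growth of treated cells, shown as a mean graph and reported as percent growth inhibition.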

[1] = Growth inhibition of human UACC257 cells at 10 uM after 48 hrs; assay type: functional; details: UACC-257, 48 h, read-out: GI; outline: as §1
[2] = Cytotoxicity against human melanoma cells at 10 uM after 48 hrs; assay type: functional; details: Melanoma cell; outline: as §2
OVCAR-8 = assay: Growth inhibition of human OVCAR8 cells at 10 uM after 48 hrs; assay type: functional; details: OVCAR-8, 48 h, read-out: GI; outline: as §2
DU-145 = assay: Growth inhibition of human DU145 cells at 10 uM after 48 hrs; assay type: functional; details: DU-145, 48 h, read-out: GI; outline: as §2
NCI-H460 = assay: Growth inhibition of human NCI-H460 cells at 10 uM after 48 hrs; assay type: functional; details: NCI-H460, 48 h, read-out: GI; outline: as §2
A498 = assay: Growth inhibition of human A498 cells at 10 uM after 48 hrs; assay type: functional; details: A498, 48 h, read-out: GI; outline: as §2
[3] = Growth inhibition of human NCI-ADR-RES cells at 10 uM after 48 hrs; assay type: functional; details: read-out: GI; outline: as §2
[4] = Cytotoxicity against human colon cancer cells at 10 uM after 48 hrs; assay type: functional; details: Cancer cell lines; outline: as §2
[5] = Cytotoxicity against human prostate cancer cells at 10 uM after 48 hrs; assay type: functional; details: Cancer cell lines
OVCAR-3 = assay: Growth inhibition of human OVCAR3 cells at 10 uM after 48 hrs; assay type: functional; details: OVCAR-3, 48 h, read-out: GI; outline: as §2
K562 = assay: Growth inhibition of human K562 cells at 10 uM after 48 hrs; assay type: functional; details: K562, 48 h, read-out: GI; outline: as §2
NCI-H322M = assay: Growth inhibition of human NCI-H322M cells at 10 uM after 48 hrs; assay type: functional; details: read-out: GI; outline: as §2
ACHN = assay: Growth inhibition of human ACHN cells at 10 uM after 48 hrs; assay type: functional; details: read-out: GI; outline: as §2
[6] = Cytotoxicity against human non-small cell lung cancer cells at 10 uM after 48 hrs; assay type: functional; details: Cancer cell lines; outline: as §2
[7] = Growth inhibition of human UO31 cells at 10 uM after 48 hrs; assay type: functional; details: UO-31, 48 h, read-out: GI; outline: as §1
786-0 = assay: Growth inhibition of human 786-0 cells at 10 uM after 48 hrs; assay type: functional; details: 786-0, 48 h, read-out: GI; outline: as §2
[8] = Growth inhibition of human OVCAR5 cells at 10 uM after 48 hrs; assay type: functional; details: OVCAR-5, 48 h, read-out: GI; outline: as §2
[9] = Growth inhibition of human Hs 578T cells at 10 uM after 48 hrs; assay type: functional; details: read-out: GI; outline: as §2
PC-3 = assay: Growth inhibition of human PC3 cells at 10 uM after 48 hrs; assay type: functional; details: PC-3, 48 h, read-out: GI; outline: as §2
SN12C = assay: Growth inhibition of human SN12C cells at 10 uM after 48 hrs; assay type: functional; details: read-out: GI; outline: as §1
SF-295 = assay: Growth inhibition of human SF295 cells at 10 uM after 48 hrs; assay type: functional; details: SF-295, 48 h, read-out: GI; outline: as §1
[10] = Cytotoxicity against human leukemia cells at 10 uM after 48 hrs; assay type: functional; details: Leukemia cell
T47D = assay: Growth inhibition of human T47D cells at 10 uM after 48 hrs; assay type: functional; details: read-out: GI; outline: as §1
SR = assay: Growth inhibition of human SR cells at 10 uM after 48 hrs; assay type: functional; details: read-out: GI; outline: as §1
[11] = Growth inhibition of human SF539 cells at 10 uM after 48 hrs; assay type: functional; details: SF-539, 48 h, read-out: GI; outline: as §1
TK-10 = assay: Growth inhibition of human TK10 cells at 10 uM after 48 hrs; assay type: functional; details: TK-10, 48 h, read-out: GI; outline: as §1
SK-MEL-5 = assay: Growth inhibition of human SK-MEL-5 cells at 10 uM after 48 hrs; assay type: functional; details: SK-MEL-5, 48 h, read-out: GI; outline: as §1
[12] = Growth inhibition of human EKVX cells at 10 uM after 48 hrs; assay type: functional; details: read-out: GI; outline: as §2
HOP-62 = assay: Growth inhibition of human HOP62 cells at 10 uM after 48 hrs; assay type: functional; details: HOP-62, 48 h, read-out: GI; outline: as §2
MDA-MB-231 = assay: Growth inhibition of human MDA-MB-231 cells at 10 uM after 48 hrs; assay type: functional; details: MDA-MB-231, 48 h, read-out: GI; outline: as §2
UACC-62 = assay: Growth inhibition of human UACC62 cells at 10 uM after 48 hrs; assay type: functional; details: UACC-62, 48 h, read-out: GI; outline: as §1
SK-MEL-2 = assay: Growth inhibition of human SK-MEL-2 cells at 10 uM after 48 hrs; assay type: functional; details: SK-MEL-2, 48 h, read-out: GI; outline: as §1
KM12 = assay: Growth inhibition of human KM12 cells at 10 uM after 48 hrs; assay type: functional; details: KM12, 48 h, read-out: GI; outline: as §2
NCI-H23 = assay: Growth inhibition of human NCI-H23 cells at 10 uM after 48 hrs; assay type: functional; details: NCI-H23, 48 h, read-out: GI; outline: as §2
CAKI-1 = assay: Growth inhibition of human CAKI-1 cells at 10 uM after 48 hrs; assay type: functional; details: CAKI-1, 48 h, read-out: GI; outline: as §2
SK-MEL-28 = assay: Growth inhibition of human SK-MEL-28 cells at 10 uM after 48 hrs; assay type: functional; details: SK-MEL-28, 48 h, read-out: GI; outline: as §1
[13] = Growth inhibition of human HOP92 cells at 10 uM after 48 hrs; assay type: functional; details: HOP-92, 48 h, read-out: GI; outline: as §2
[14] = Cytotoxicity against human renal cancer cells at 10 uM after 48 hrs; assay type: functional; details: Cancer cell lines
SK-OV-3 = assay: Growth inhibition of human SKOV3 cells at 10 uM after 48 hrs; assay type: functional; details: SK-OV-3, 48 h, read-out: GI; outline: as §1
[15] = Cytotoxicity against human CNS cancer cells at 10 uM after 48 hrs; assay type: functional; details: Cancer cell lines
SNB-75 = assay: Growth inhibition of human SNB75 cells at 10 uM after 48 hrs; assay type: functional; details: SNB-75, 48 h, read-out: GI; outline: as §1
[16] = Cytotoxicity against human breast cancer cells at 10 uM after 48 hrs; assay type: functional; details: Cancer cell lines; outline: as §2
[17] = Growth inhibition of human OVCAR4 cells at 10 uM after 48 hrs; assay type: functional; details: OVCAR-4, 48 h, read-out: GI; outline: as §2
MDA-MB-435 = assay: Growth inhibition of human MDA-MB-435 cells at 10 uM after 48 hrs; assay type: functional; details: MDA-MB-435, 48 h, read-out: GI; outline: as §2
MCF7 = assay: Growth inhibition of human MCF7 cells at 10 uM after 48 hrs; assay type: functional; details: MCF7, 48 h, read-out: GI; outline: as §2
A549 = assay: Growth inhibition of human A549 cells at 10 uM after 48 hrs; assay type: functional; details: A549, 48 h, read-out: GI; outline: as §2
[18] = read-out: LC50 (the source's name)

pIC50 (Dihydrofolate reductase): 7.00
SMILES: Clc1cc2c(cc1Cl)NC(c1ccc(Br)cc1)=C1CCC/C(=C\c3ccc(Br)cc3)C1=N2

pIC50 (Dihydrofolate reductase): 6.00
SMILES: COc1cc(/C=C2\CCCC3=C(c4cc(OC)c(OC)c(OC)c4)Nc4cc(C)c(C)cc4N=C32)cc(OC)c1OC

pIC50 (Dihydrofolate reductase): 4.92
SMILES: Clc1ccc(/C=C2\CCCC3=C(c4ccc(Cl)cc4)Nc4cc(Cl)c(Cl)cc4N=C32)cc1

SMILES: COc1ccc(/C=C2\CCCc3c2nc(C)nc3-c2ccc(OC)c(OC)c2)cc1OC
inhibition of growth at 10 µM (SF-268): 80% | inhibition of growth at 10 µM (U-251): 81.8% | inhibition of growth at 10 µM (SNB-19): 39.6% | inhibition of growth at 10 µM (IGROV-1): 75.6% | inhibition of growth at 10 µM [1]: 79.8% | GI50 [2]: 26.9 µM | TGI [2]: > 100 µM | CC50 [2, 18]: > 100 µM | inhibition of growth at 10 µM (OVCAR-8): 96.9% | inhibition of growth at 10 µM (DU-145): 92.7% | inhibition of growth at 10 µM (NCI-H460): 99.4% | inhibition of growth at 10 µM (A498): 94.1% | inhibition of growth at 10 µM [3]: 88.8% | GI50 [4]: 28.9 µM | TGI [4]: 88.9 µM | CC50 [4, 18]: > 100 µM | GI50 [5]: 26.9 µM | LC50 [5]: > 100 µM | TGI [5]: > 100 µM | inhibition of growth at 10 µM (OVCAR-3): 97.1% | inhibition of growth at 10 µM (K562): 94.1% | inhibition of growth at 10 µM (NCI-H322M): 52.6% | inhibition of growth at 10 µM (ACHN): 90.2% | GI50 [6]: 37.8 µM | TGI [6]: 90.2 µM | CC50 [6, 18]: > 100 µM | inhibition of growth at 10 µM [7]: 65.7% | inhibition of growth at 10 µM (786-0): 90.8% | inhibition of growth at 10 µM [8]: 95.3% | inhibition of growth at 10 µM [9]: 41% | pIC50 (Dihydrofolate reductase): 7.00 | inhibition of growth at 10 µM (PC-3): 68% | inhibition of growth at 10 µM (SN12C): 94.1% | inhibition of growth at 10 µM (SF-295): 97% | GI50 [10]: 6.8 µM | LC50 [10]: > 100 µM | TGI [10]: 92.7 µM | inhibition of growth at 10 µM (T47D): 88.8% | inhibition of growth at 10 µM (SR): < 30% | inhibition of growth at 10 µM [11]: 82.9% | inhibition of growth at 10 µM (TK-10): 87.8% | inhibition of growth at 10 µM (SK-MEL-5): 93.8% | inhibition of growth at 10 µM [12]: < 30% | inhibition of growth at 10 µM (HOP-62): 67.9% | inhibition of growth at 10 µM (MDA-MB-231): 92.9% | inhibition of growth at 10 µM (UACC-62): 89.1% | inhibition of growth at 10 µM (SK-MEL-2): 94.1% | inhibition of growth at 10 µM (KM12): 93.8% | inhibition of growth at 10 µM (NCI-H23): 70.9% | inhibition of growth at 10 µM (CAKI-1): 94.9% | inhibition of growth at 10 µM (SK-MEL-28): 77% | inhibition of growth at 10 µM [13]: 69.9% | CC50 [14]: 96.9 µM | GI50 [14]: 23.7 µM | TGI [14]: 98.7 µM | inhibition of growth at 10 µM (SK-OV-3): 93% | GI50 [15]: 34.2 µM | TGI [15]: > 100 µM | CC50 [15, 18]: > 100 µM | inhibition of growth at 10 µM (SNB-75): 64.8% | GI50 [16]: 15.7 µM | LC50 (concentration killing 50% of cells) [16]: 99.2 µM | TGI [16]: 80.6 µM | inhibition of growth at 10 µM [17]: 79.1% | inhibition of growth at 10 µM (MDA-MB-435): 98.5% | inhibition of growth at 10 µM (MCF7): 73.7% | inhibition of growth at 10 µM (A549): 82.1%

pIC50 (Dihydrofolate reductase): 4.15
SMILES: Cc1cc2c(cc1C)NC(c1ccc(Cl)cc1)=C1CCC/C(=C\c3ccc(Cl)cc3)C1=N2
